This is an account of results in ChEMBL document CHEMBL4304739, “Discovery of 3-(Indol-5-yl)-indazole Derivatives as Novel Myeloid Differentiation Protein 2/Toll-like Receptor 4 Antagonists for Treatment of Acute Lung Injury” (J Med Chem, 2019).

One data set has as its system Peritoneal macrophage. The data set is described as follows: Cytotoxicity against ICR mouse peritoneal macrophages assessed as reduction in cell viability at 10 uM measured after 24 hrs by MTT assay. The data set is classed as cell-based. Summed up: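 Peritoneal macrophages from ICR mice, 2.0×10^4 cells/well in DMEM with 10% FBS. Cells exposed to compound for 24 h, then MTT (5 mg/ml in 0.9% NaCl) added for 4 h at 37 °C in 5% CO2. Absorbance read at 490 nm; final DMSO 0.1%.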
In general terms: Tetrazolium dyes change colour on reduction, which living cells bring about.

The target in data set [1] is T1, Toll-like receptor 4/Ly96 (Mus musculus, UniProt Q9JHF9+Q9QUK6).
T1 sequence (Q9QUK6 whole entry): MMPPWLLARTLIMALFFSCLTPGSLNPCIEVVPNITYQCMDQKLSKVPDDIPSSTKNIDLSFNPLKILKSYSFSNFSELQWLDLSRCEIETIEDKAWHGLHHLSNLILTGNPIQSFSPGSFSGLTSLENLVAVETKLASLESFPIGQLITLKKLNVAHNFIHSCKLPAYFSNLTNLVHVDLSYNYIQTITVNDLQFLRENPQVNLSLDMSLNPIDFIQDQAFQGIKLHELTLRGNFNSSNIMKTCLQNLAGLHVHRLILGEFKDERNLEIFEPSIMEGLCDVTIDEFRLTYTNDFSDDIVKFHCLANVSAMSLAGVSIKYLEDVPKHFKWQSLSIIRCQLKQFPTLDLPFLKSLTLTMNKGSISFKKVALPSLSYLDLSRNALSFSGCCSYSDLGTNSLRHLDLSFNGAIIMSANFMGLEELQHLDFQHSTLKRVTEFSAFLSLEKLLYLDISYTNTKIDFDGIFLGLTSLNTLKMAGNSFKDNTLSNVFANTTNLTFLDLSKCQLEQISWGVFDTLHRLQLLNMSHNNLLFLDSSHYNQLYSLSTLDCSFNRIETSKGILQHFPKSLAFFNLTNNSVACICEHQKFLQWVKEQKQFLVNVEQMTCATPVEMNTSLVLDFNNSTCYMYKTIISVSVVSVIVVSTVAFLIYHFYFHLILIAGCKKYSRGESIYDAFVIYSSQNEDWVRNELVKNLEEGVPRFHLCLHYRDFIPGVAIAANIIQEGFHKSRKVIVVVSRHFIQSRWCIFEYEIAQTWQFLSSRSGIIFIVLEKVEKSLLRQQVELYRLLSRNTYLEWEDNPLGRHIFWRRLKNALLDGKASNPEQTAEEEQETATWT
T1 sequence (Q9JHF9 whole entry): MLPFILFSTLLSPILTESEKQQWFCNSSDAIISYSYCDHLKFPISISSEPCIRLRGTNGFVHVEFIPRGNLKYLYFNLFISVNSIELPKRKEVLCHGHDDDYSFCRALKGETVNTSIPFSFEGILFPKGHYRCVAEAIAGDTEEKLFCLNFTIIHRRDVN
Briefly: Inhibition of MD2-TLR4 protein-protein interaction in ICR mouse peritoneal macrophages assessed as reduction in LPS-induced IL-6 production preincubated for 2 hrs followed by LPS-stimulation and measured after 22 hrs by ELISA. For orientation: An ELISA detects its analyte on a solid surface through an enzyme-linked reagent.

In data set [2] the target is T1, Toll-like receptor 4/Ly96. The data set is described as follows: Inhibition of MD2-TLR4 protein-protein interaction in ICR mouse peritoneal macrophages assessed as reduction in LPS-induced TNFalpha production preincubated for 2 hrs followed by LPS-stimulation and measured after 22 hrs by ELISA.
Data set [3] relates to Mus musculus. Briefly: Antiinflammatory activity in LPS-induced C57BL/6 mouse model of acute lung injury assessed as reduction in F4/80 positive macrophage at 10 mg/kg, iv pretreated for 15 mins followed by LPS stimulation and measured after 6 hrs by ABC/hematoxylin staining-based immunohistochemistry analysis. The data set is classed as functional, organism-based. Summed up: (§1)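 Male C57BL/6 mice (18−22 g; n=8 per group). Compound in 0.1% CMC-Na given by tail vein injection 15 min before intraperitoneal LPS (20 mg/kg); controls received saline. Mice were sacrificed 6 h after LPS, and serum and lung tissue were collected.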

Data set [4] deals with Mus musculus. Briefly: Antiinflammatory activity in LPS-induced C57BL/6 mouse model of acute lung injury assessed as reduction in lung injury score at 10 mg/kg, iv pretreated for 15 mins followed by LPS stimulation and measured after 6 hrs. Type of data set: functional, organism-based. Summed up: as §1

Calls of active or inactive are those of the source. The calls are words filed in the database; no cut-off is given here.

On to `O=C(Nc1ccc2c(c1)c(-c1ccc3[nH]ccc3c1)nn2Cc1ccccc1)c1c(Cl)cccc1Cl`, for which the Activity entry in the data set on Peritoneal macrophage is on record as “Non-Toxic”.

For the compound `CC(=O)Nc1ccc2[nH]nc(-c3ccc4c(ccn4CCO)c3)c2c1`, in the data set on Peritoneal macrophage, the Activity entry was “Non-Toxic”.

Take `O=C(Nc1ccc2[nH]nc(-c3ccc4c(ccn4CCO)c3)c2c1)c1cccc(Cl)c1`: in the data set with Peritoneal macrophage, the Activity entry is “Non-Toxic”. Still for that read-out and setting: the result for `Nc1ccc2[nH]nc(-c3ccc4c(ccn4CCO)c3)c2c1` reads “Non-Toxic”; that for `CCC(=O)Nc1ccc2[nH]nc(-c3ccc4c(ccn4CCO)c3)c2c1`, “Non-Toxic”. For the compound `O=C(CCCl)Nc1ccc2[nH]nc(-c3ccc4c(ccn4CCO)c3)c2c1`, the IC50 (as a rule, the concentration that gives 50% inhibition) was determined as 4.57 µM in data set [1] and 3.47 µM in data set [2]. Also, in the data set on Peritoneal macrophage, the Activity entry was “Non-Toxic”. In the case of `CCCn1c(-c2c[nH]c3ncccc23)nc2ccc(N3CCN(C)CC3)nc21`, the outcome in the data set on Mus musculus [3] and in the data set with Mus musculus [4] was Active. On to `O=C(Nc1ccc2[nH]nc(-c3ccc4c(ccn4CCO)c3)c2c1)c1ccc(F)cc1`, for which the Activity entry in the data set with Peritoneal macrophage is “Non-Toxic”. `O=C(Nc1ccc2[nH]nc(-c3ccc4c(ccn4CCO)c3)c2c1)c1c(Cl)cccc1Cl`: the IC50 stood at 0.73 µM in data set [1] and 6.31 µM in data set [2]. In the data set with Peritoneal macrophage, the Activity entry was “Non-Toxic”. Taken in the same sequence, the figures for `O=[N+]([O-])c1ccc2[nH]nc(-c3ccc4c(ccn4CCO)c3)c2c1` were 0.84 µM, 6.99 µM and “Non-Toxic”. Turning to `COc1cc(OC)cc(C(=O)Nc2ccc3[nH]nc(-c4ccc5c(ccn5CCO)c4)c3c2)c1`, in the data set with Peritoneal macrophage, the Activity result is “Non-Toxic”. `Cc1cccc(C(=O)Nc2ccc3[nH]nc(-c4ccc5c(ccn5CCO)c4)c3c2)c1`: the Activity entry with Peritoneal macrophage was “Non-Toxic”. On the same count and under the same terms, to `Cc1cccc(C(=O)Nc2ccc3[nH]nc(-c4ccc5c(ccn5CCO)c4)c3c2)n1` belongs “Non-Toxic”; to `O=C(Nc1ccc2[nH]nc(-c3ccc4c(ccn4CCO)c3)c2c1)c1ccccn1`, “Non-Toxic”.

With `O=C(/C=C/c1ccccc1)Nc1ccc2[nH]nc(-c3ccc4c(ccn4CCO)c3)c2c1`, the Activity entry in the data set with Peritoneal macrophage is reported as “Non-Toxic”. The same measure, in the same setting: the result for `O=C(Nc1ccc2[nH]nc(-c3ccc4c(ccn4CCO)c3)c2c1)c1ccc(Cl)cc1` reads “Non-Toxic”.
